# Only some compounds are listed: those with a hit (about 2.1% of all), similar ones and a draw of the others.
# GRK2 aptamer HTS: compounds blocking aptamer binding on GRK2 – biochemical, human GRK2, bead flow cytometry, HTS, primary screen; Beta-adrenergic receptor kinase 1 (Homo sapiens), P25098; inhibition of aptamer binding, % at 10 µM; FAM-aptamer displacement from GRK2; 330,000 tested, 0.59% active;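 active means inhibition of aptamer binding above 40%, roughly 3 SD of noise, on plates passing a quality check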;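 further: median bead fluorescence of bound FAM aptamer so fluorescent compounds give negative values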
# Scp-1 inhibitor: Scp-1 phosphatase inhibitors, primary screen, biochemical, colorimetric, uHTS | Carboxy-terminal domain RNA polymerase II polypeptide A small phosphatase 1 (Homo … | 340,000 tested, 0.88% active | AID 493091, 2011 | inhibition, % at 20 µM | Recombinant Scp1, phosphopeptide, malachite green phosphate absorbance;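 active means inhibition above about 50% at 20 µM, limit read from the data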;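 further: plate controls were DMSO wells with enzyme for no effect and wells lacking enzyme for full effect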
#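 Test system – truncated SCP-1 phosphatase (76-261aa) · Reagent – Phosphorylated 17-residue peptide substrate · Incubation – 45 min room-temperature reaction, 5 min colour, 30 min stabiliser · Detection – colorimetric phosphate reagent with accelerator and stabiliser, absorbance at 630 nm · Measure – % inhibition at 20 µM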
# SUMO1 PPI mod: modulators of SUMO1 protein-protein interactions, primary screen, biochemical, uHTS | Small ubiquitin-related modifier 1 (Homo sapiens), P63165 | SUMO1 binding to a labelled peptide, TR-FRET, 1 h | inhibition, % at 20 µM | 360,000 tested, 0.33% active; in the data active means inhibition above about 37%
# DNMT1 block: human DNMT1 methyltransferase inhibitors, primary screen, biochemical, molecular beacon, fluorescence, HinP1I cleavage, uHTS; inhibition (reported as % activation of signal), % at 10 µM; 360,000 tested, 0.83% active; AID 588458, 2011; in the data active means inhibition above about 50%
# Target sequence (P26358 504-1616 limits assumed): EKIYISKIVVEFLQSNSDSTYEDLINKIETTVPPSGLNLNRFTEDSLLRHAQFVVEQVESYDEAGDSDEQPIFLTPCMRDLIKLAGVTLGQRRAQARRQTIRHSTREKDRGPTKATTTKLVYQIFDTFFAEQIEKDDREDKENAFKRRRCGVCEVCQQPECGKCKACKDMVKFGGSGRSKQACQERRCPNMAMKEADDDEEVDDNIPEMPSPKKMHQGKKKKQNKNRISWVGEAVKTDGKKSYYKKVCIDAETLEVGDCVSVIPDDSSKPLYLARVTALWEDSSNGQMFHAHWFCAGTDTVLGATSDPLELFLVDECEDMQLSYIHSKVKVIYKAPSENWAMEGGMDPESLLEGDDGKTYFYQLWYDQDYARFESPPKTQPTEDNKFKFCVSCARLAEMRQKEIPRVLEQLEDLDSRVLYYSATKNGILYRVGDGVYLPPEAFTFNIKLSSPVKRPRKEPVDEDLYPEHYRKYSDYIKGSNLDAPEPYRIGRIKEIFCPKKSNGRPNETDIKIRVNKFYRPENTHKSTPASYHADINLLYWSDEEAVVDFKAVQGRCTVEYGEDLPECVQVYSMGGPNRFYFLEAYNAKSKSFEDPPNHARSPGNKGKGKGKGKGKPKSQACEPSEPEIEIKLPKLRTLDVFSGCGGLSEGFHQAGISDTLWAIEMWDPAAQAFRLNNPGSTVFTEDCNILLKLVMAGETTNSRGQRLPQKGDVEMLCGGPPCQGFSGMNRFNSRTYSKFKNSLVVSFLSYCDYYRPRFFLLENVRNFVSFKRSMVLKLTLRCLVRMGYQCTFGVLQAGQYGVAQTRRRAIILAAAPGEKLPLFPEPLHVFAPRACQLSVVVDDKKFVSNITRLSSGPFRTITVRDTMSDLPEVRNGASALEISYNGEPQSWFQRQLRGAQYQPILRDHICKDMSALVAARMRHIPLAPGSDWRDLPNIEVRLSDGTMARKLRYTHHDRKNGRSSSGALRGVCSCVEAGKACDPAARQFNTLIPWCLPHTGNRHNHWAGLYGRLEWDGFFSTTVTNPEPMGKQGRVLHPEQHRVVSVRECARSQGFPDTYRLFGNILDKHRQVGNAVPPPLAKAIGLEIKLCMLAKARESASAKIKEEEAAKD
# LMPTP block: LMPTP phosphatase inhibitors, primary screen, biochemical, fluorescence intensity, uHTS; inhibition, % at 20 µM; Low molecular weight phosphotyrosine protein phosphatase (Homo sapiens), P24666; 360,000 tested, 0.22% active; recombinant LMPTP-A, OMFP fluorogenic substrate; AID 651560, 2012;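 active means compounds that cut the enzyme signal by at least half of the control window in the single-dose screen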;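 further: plate controls were DMSO wells with enzyme plus substrate for no effect and substrate without enzyme for full effect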
#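 Assay system: LMPTP-A enzyme. Input: 0.625 nM LMPTP-A final. Probe or stimulus: 400 µM OMFP. Compound dosing: single 20 µM dose. Schedule: 50 min dark incubation at room temperature. Detection: fluorescence intensity of OMFP turnover product. Read-out: percent inhibition versus substrate-only and uninhibited controls. Benchmarks: no-enzyme low control, uninhibited high control.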
# STEP block: STEP phosphatase inhibitors, primary screen, biochemical, fluorescence intensity, uHTS; Tyrosine-protein phosphatase non-receptor type 5 (Homo sapiens), P54829; recombinant STEP, OMFP fluorogenic substrate; inhibition, % at 20 µM; 360,000 tested, 0.25% active; AID 588621, 2011;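 active means inhibition at 20 µM, scaled per plate between control wells, above about 37%, limit read from the data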;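 further: 0% = DMSO with enzyme and substrate and 100% = substrate only without enzyme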
#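 Also added – OMFP at 25 µM · Test system – STEP tyrosine phosphatase · Technique – FITC-channel fluorescence of OMFP product · Schedule – 20 min at room temperature, dark · Evaluation – control-normalized % inhibition with plate pattern correction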
# GRK2 inh confirm: GRK2 aptamer-displacing inhibitors, retest, confirmation, biochemical, cherry pick 1, bead flow cytometry | 2,000 tested, 4% active | aptamer displacement, % at 10 µM | shares compounds with GRK2 aptamer HTS | AID 504451, 2011 | bead-bound GRK2, FAM-aptamer displacement;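 active means aptamer displacement above 40%, near three times the noise of non-fluorescent compounds, on plates passing quality checks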;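 further: negative values mostly reflect intrinsic compound fluorescence rather than true enhancement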
# FAM quench CP1: aptamer fluorescence quenching in GRK2 counter-screen; fluorescence response (% of DMSO), % at 10 µM; 2,000 tested, under 10 active; AID 504580; shares compounds with GRK2 aptamer HTS; Carboxyfluorescein RNA aptamer on beads, flow cytometry quenching; active compounds read low;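 active means compounds that quench the bead-bound fluorescent RNA probe, cutting fluorescence to under half of the solvent control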;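 further: counterscreen run without GRK2 so only probe quenching by compound is measured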
# GRK2 CP2: GRK2 aptamer-displacing inhibitors, hit retest, confirmation, biochemical, cherry pick 2, bead flow cytometry. shares compounds with GRK2 aptamer HTS. bead-bound GRK2, FAM-aptamer displacement. inhibition of aptamer binding, % at 10 µM. 360 tested, under 10 active;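 active means inhibition of aptamer binding above 40%, about triple the noise seen with nonglowing compounds, on plates passing quality control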;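 further: negative values mostly come from compounds that fluoresce themselves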
# FAM quench SP: quenches fluorescent RNA aptamer, GRK2 hit artifact. shares compounds with GRK2 aptamer HTS. carboxyfluorescein RNA aptamer beads, flow cytometry quenching; active compounds read low. fluorescence response vs DMSO, % at 10 µM. 360 tested, under 10 active. AID 588494;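 active means response vs DMSO under 50%, meaning signal dropped by over half, treated as fluorescence quencher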;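 further: labelled aptamer on streptavidin beads without GRK2 as a quench counter-screen; 100% = bead fluorescence of DMSO wells and lower means quenching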
# * marks the source's active call; other numbers are inactive results; / = no result shown.
SMILES,GRK2 aptamer HTS,Scp-1 inhibitor,SUMO1 PPI mod,DNMT1 block,LMPTP block,STEP block,GRK2 inh confirm,FAM quench CP1,others
CCc1c(C)nc(SCC(=O)Nc2ccc3c(c2)OCCO3)[nH]c1=O,10.0,-7.3,3.1,0.3,-0.3,0.8,/,/,
CCn1c(=O)c2cc(C(=O)NCCC(C)C)sc2c2ccccc21,51.0*,-3.7,-13.0,-0.3,1.2,-2.0,/,95.3,
COC(=O)CN1C(=O)C2(OCCCO2)c2cc(Br)ccc21,99.0*,-2.2,-2.0,0.4,0.3,-0.7,-0.4,101.3,
CCOC(=O)Cc1ccc(Nc2nc(NCCOC)nc3ccsc23)cc1,/,/,0.0,1.7,42.0,1.1,/,/,
Cc1cccc(Cl)c1NNC(=O)Nc1c([N+](=O)[O-])c(C)nn1C,44.0*,-9.8,-0.3,3.2,-0.2,0.0,0.0,99.9,
COC(=O)c1ccccc1NC(=O)c1noc2c1CCCC2,1.0,-11.0,1.2,-3.4,0.7,-1.4,/,/,
Cc1sc2nc(SCC(=O)NCc3ccco3)[nH]c(=O)c2c1C,1.0,-12.9,-11.8,1.4,0.4,1.2,/,/,GRK2 CP2=-13.3;FAM quench SP=102.0
COC(=O)N/N=C/c1cc(N=Nc2ccccc2)ccc1O,0.0,-14.9,-4.9,0.6,3.1,-0.6,/,/,
COC(=O)C[C@H]1C=C[C@@H](NC(=O)Nc2c(C)noc2C)[C@@H](CO)O1,/,/,-2.4,/,-0.6,/,/,/,
O=C(NCc1ccccc1)c1cccc(COc2ccccc2Cl)c1,1.0,-12.6,0.9,-6.8,4.9,-0.6,-4.3,101.2,
CSc1ccccc1NC(=O)N1CCCC(C(=O)c2ccc3c(c2)OCO3)C1 (centres undefined),95.0*,-11.6,-3.4,0.7,-0.2,-3.9,-1.0,95.7,
Cc1ccc(C(=O)Nc2cccc(C(F)(F)F)c2)cc1NC(=O)c1c[nH]c2cc(C(F)(F)F)ccc2c1=O,0.0,-5.0,4.7,19.8,0.8,3.9,-14.1,97.4,
COc1ccc(C)cc1N1CC(C(=O)Nc2ccccc2N2CCCCC2)CC1=O (centres undefined),78.0*,1.5,1.9,-1.2,-0.8,-2.7,-1.8,96.7,
O=C(Nc1cc(C(F)(F)F)ccc1F)C1Cc2c(-c3ccccc3Oc3ccccc3)ccnc2O1 (centres undefined),/,/,-2.5,-6.8,4.2,-0.4,/,/,
COc1cc(S(=O)(=O)n2cnc3ccccc32)ccc1Br,62.0*,40.1,3.8,2.6,-2.5,-0.9,-0.4,98.9,
CCOC(=O)c1cnc(SC2CC(=O)N(c3ccc(OC)c(OC)c3)C2=O)nc1N (centres undefined),45.0*,-5.8,3.0,-0.2,-1.6,0.1,-4.1,98.4,
Cc1ccccc1NC(=O)CSc1nc2c(c(=O)n(C)c(=O)n2C)n1C,0.0,-7.9,-4.9,-1.1,-0.2,-0.2,/,/,
CCNC(=O)C1(C)CCN(C(=O)c2cccc(C#N)c2)C1 (centres undefined),/,/,-2.4,4.4,-1.1,2.4,/,/,
Cc1ccc(C(=O)NCc2ccncc2)cc1S(=O)(=O)Nc1cccc(C)c1C,2.0,-3.6,5.0,-2.8,1.0,0.3,/,/,
Cc1cn([C@H]2C[C@H](O)[C@@H](/C=C/C(=O)NCCN3CCOCC3)O2)c(=O)[nH]c1=O,/,/,3.3,6.4,-2.9,-4.9,/,/,
CCOc1ccc(CC(=O)NCc2ccc3c(c2)cc(C)n3C)cc1,0.0,-6.5,-6.3,-7.1,6.9,-1.4,-3.0,100.2,
CCOc1ccc(C(=O)c2nc3c(n2O)CCCC3)cc1,25.0,-1.4,-6.5,3.8,-1.6,1.3,-1.3,104.0,
Cc1ccc2nc(-c3ccc(Cl)cc3)c(Cc3ccccn3)n2c1,/,/,-1.4,/,-0.7,/,/,/,
CCCCN(C=O)c1c(CC)nc2c(OCc3cccc(Cl)c3)cccn12,/,/,-3.3,-2.0,2.9,1.4,/,/,
Cc1cc(NC(=O)c2ccc(Cl)cc2)no1,71.0*,3.1,1.0,2.0,-0.7,1.1,0.3,94.8,
SMILES,GRK2 aptamer HTS,Scp-1 inhibitor,SUMO1 PPI mod,DNMT1 block,LMPTP block,STEP block,GRK2 inh confirm,FAM quench CP1,others
CCCN(C(=O)c1cn(C)c(=O)c2ccccc12)c1ccccc1C,0.0,-18.6,8.2,-0.8,-0.4,-3.1,-2.6,95.6,
Cc1ccc2nc(N3CCN(c4ccccc4F)CC3)c(C=O)c(=O)n2c1,64.0*,-6.3,-18.7,3.3,-0.2,-0.2,-0.4,100.3,
CCOC(=O)C(C(=O)OCC)c1cc(Br)c2noc3c2c1C(=O)c1ccccc1-3,51.0*,27.1,36.0,57.1*,23.7,-4.7,11.1,102.2,
Cc1c(NS(=O)(=O)c2cccc(C(=O)Nc3ccccc3)c2)c(=O)n(-c2ccccc2)n1C,0.0,-1.4,-4.9,2.5,-1.2,-2.4,/,/,
COc1cc(OC)cc(C(=O)NCc2ccc3c(c2)cc(C)n3C)c1,82.0*,-9.5,-19.9,-5.0,17.3,-3.4,3.1,98.0,
CCNc1nc(OC)nc(N2CCC(Cc3ccccc3)CC2)n1,100.0*,2.8,-1.6,-3.2,1.0,-1.4,/,/,GRK2 CP2=10.1;FAM quench SP=107.0
O=C1c2nccnc2C(=O)N1c1ccc(C(F)(F)F)cc1,57.0*,-4.7,-2.0,1.1,-1.1,5.9,-1.6,101.7,
COc1ccccc1OCC(O)Cn1c(Br)nc2c1c(=O)[nH]c(=O)n2C (centres undefined),2.0,0.8,1.9,3.9,-0.1,2.1,/,/,
O=C(CSCCO)Nc1cccc(C(F)(F)F)c1,3.0,-6.1,-4.9,1.4,0.1,-0.9,/,/,

# Bioassay records: PubChem BioAssay, several laboratories
